This is a sample that favours compounds with a hit; in the whole collection about 4.5% have one here.
OX1R antag-1: OX1R (HCRTR1) antagonists, primary screen, fluorescence, CHO/OX1R cells, Fluo-8 calcium, orexin A. Fluo-8 calcium fluorescence. inhibition, % at 5 µM. actives 0.43% (n = 330,000). AID 434989, 2010;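 active means inhibition above its plate's threshold, mean inhibition of all tested compounds on the plate plus 3 SD, cut at about 37% in these data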;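 further: 0% = orexin A challenge wells and 100% = SB-334867-A antagonist wells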
TAAR1 agonist: human TAAR1 agonists, primary screen, Fluo-8 calcium fluorescence, CHO RD-HGA16 cells; Trace amine-associated receptor 1 (Homo sapiens), Q96RJ0; vehicle wells 0%, saturating PEA agonist 100%; activation, % at 3 µM; actives 0.99% (n = 360,000);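 active means activation above the mean activation of all test compounds in the run plus 3 SD, cut at about 38% in these data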
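Repeats: no replicates (n 1) | Material: CHO-derived RD-HGA16 cells with stable Gα16 and human TAAR1 | Technique: Kinetic Fluo-8 calcium fluorescence | Schedule: 17-24 h seeding, 75 min 37 °C dye, 30 min RT | Evaluation: % activation from peak over basal fluorescence ratio, DMSO-to-PEA scaled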
OX1R antag-2: antagonists of human orexin 1 receptor (OX1R) | Orexin/Hypocretin receptor type 1 (Homo sapiens), O43613 | OX1R-expressing cells, FRET antagonist read-out | inhibition, % at 6.6 µM | actives 1.8% (n = 330,000) | AID 485270, 2010; in the data active means inhibition mostly above about 38%, no sharp cut-off; inactive means mostly below about 40%;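 further: 0% = agonist challenge alone and 100% = reference antagonist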
TAAR1 antagonist: human TAAR1 antagonists, primary screen, Fluo-8 calcium fluorescence, CHO RD-HGA16 cells; antagonist; AID 624466, 2012; actives 1.5% (n = 360,000); inhibition, % at 3 µM; Trace amine-associated receptor 1 (Homo sapiens), Q96RJ0;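 active means inhibition above a per-plate cutoff, the mean inhibition of test compounds on that plate plus 3 SD, cut at about 49% in these data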;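 further: 0% = DMSO plus EC80 beta-PEA response and 100% = DMSO alone without agonist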
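Test system – hTAAR1-expressing CHO RD-HGA16 cells, Gα16-coupled · Also added – β-PEA at EC80 concentration, post-compound challenge · Compound – 3 µM, single point · Incubation – dye loading 75 min at 37 °C, then 30 min room temperature · Measured by – Fluo-8 intracellular calcium dye fluorescence, real-time kinetic reads · Benchmarks – vehicle and agonist controls · Replicates – singlicate, one well per test compound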
CHO parental Ca: ATP-evoked calcium signal inhibitors, parental CHO, primary screen, counter-screen for OX1R antagonist project, cell-based, fluorescence, Fluo-8 calcium dye; parental CHO-K1, ATP-induced calcium, Fluo-8 fluorescence; inhibition, % at 5.6 µM; actives 0.63% (n = 330,000);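 active means inhibition above that plate's mean sample inhibition plus 3 SD, cut at about 26% in these data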;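 further: 0% = ATP-challenged DMSO wells and 100% = DMSO wells without ATP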
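material = parental CHO cells | also added = ATP as calcium-mobilizing challenge | dosing = single point at 5.6 µM | detection = intracellular calcium via Fluo-8 no-wash fluorescent dye | read-out = % inhibition | benchmarks = low control ATP plus DMSO, high control DMSO only | repeats = one well per compound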
GPR7 antagonist: GPR7 receptor antagonists, primary screen, cell-based, fluorescence, single concentration; AID 1861, 2009; GPR7-expressing cells, fluorescence antagonist assay; inhibition, % at 4.4 µM; actives 1.1% (n = 290,000); Neuropeptides B/W receptor type 1 (Homo sapiens), P48145; in the data active means inhibition above about 16%, passing the limit was not always enough;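 further: cells stimulated with the agonist NPW; 0% = agonist with vehicle and 100% = vehicle without agonist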
Target sequence (P48145 whole entry, looked up): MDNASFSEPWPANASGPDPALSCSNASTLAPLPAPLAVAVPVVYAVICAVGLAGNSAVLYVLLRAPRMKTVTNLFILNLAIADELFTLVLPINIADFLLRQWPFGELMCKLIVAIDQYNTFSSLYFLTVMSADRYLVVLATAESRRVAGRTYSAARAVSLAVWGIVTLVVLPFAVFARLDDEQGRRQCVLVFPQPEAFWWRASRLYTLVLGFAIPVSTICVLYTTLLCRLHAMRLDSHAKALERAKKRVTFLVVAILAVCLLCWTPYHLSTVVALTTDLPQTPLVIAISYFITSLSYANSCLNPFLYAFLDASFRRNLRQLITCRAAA
GPR7 antag cf: GPR7 receptor antagonists, confirmation, cell-based, fluorescence, single concentration; shares compounds with GPR7 antagonist; GPR7-expressing cells, calcium fluorescence antagonist mode; AID 1952, 2009; actives 52% (n = 2,400); inhibition, % at 4.4 µM; in the data active means inhibition above about 24%;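 further: stimulated with the GPR7 agonist NPW; 0% = agonist plus vehicle and 100% = vehicle alone without agonist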
MCHR1 antagonist: MCHR1 antagonists in cells, counter-screen for GPR7 antagonist project, cell-based, fluorescence, human; shares compounds with GPR7 antagonist; actives 62% (n = 2,400); MCHR1-expressing cells, fluorescence antagonist assay; inhibition, % at 4.4 µM; in the data active means inhibition above about 22%;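 further: 0% = vehicle with agonist and 100% = vehicle without agonist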
Numbers without * were called inactive; . = no result given; ! = not confirmed by another sample.

SMILES	OX1R antag-1	TAAR1 agonist	OX1R antag-2	TAAR1 antagonist	CHO parental Ca	GPR7 antagonist	GPR7 antag cf	MCHR1 antagonist
O=C(NC1=C(Nc2ccc(Cl)cc2)C(=O)c2ccccc2C1=O)c1ccccc1	-10.5	7.9	56.2	26.2	-26.6	-5.9	.	.
O=C(O)CC(NC(=O)C1c2ccccc2Oc2ccccc21)c1ccc(Cl)cc1 (configuration not stated)	-20.8	-0.9	15.3	-0.9	-10.9	34.9*	2.7	4.3
O=C(c1ccco1)N1N=C(c2ccccc2O)CC1c1cccs1 (configuration not stated)	.	1.2	.	22.2	.	.	.	.
CCOC(=O)c1[nH]c(C)c(CN(CCc2ccccc2)S(C)(=O)=O)c1C	-12.9	0.1	16.1	-3.7	-15.9	-2.2	.	.
O=c1oc2ccccc2c(NCc2ccccc2F)c1[N+](=O)[O-]	-8.4	5.0	56.0	0.1	-7.4	-8.9	.	.
CN(Cc1ccccc1)C1=CC(=[N+]2CCCCC2)CC(C)(C)C1	13.6	0.0	7.0	-4.4	15.9	39.5*	57.0*	48.4*
COc1ccc(NC(=O)C2Cc3c(-c4cccc(NC(C)=O)c4)ccnc3O2)cn1 (configuration not stated)	.	7.5	.	-28.4	.	.	.	.
CC(C)(O)C(=O)N=Nc1c(O)[nH]c2ccccc12	-4.6	4.7	68.1	-1.5	-8.1	-4.0	.	.
CCc1ccc(C(C)NC(=S)NCc2ccc(F)cc2)cc1 (configuration not stated)	-0.2	40.3*	15.0	44.4	13.7	31.3*	43.4*	75.3*
NC(Cc1cnc[nH]1)c1csc(Nc2ccc(C(F)(F)F)cn2)n1 (configuration not stated)	.	2.8	.	-23.4	.	.	.	.
CCC(c1nnnn1-c1ccc2c(c1)OCCO2)N1CCN(C(C)=O)CC1 (configuration not stated)	.	1.9	.	-15.0	.	.	.	.
Cc1ccc(Oc2ccccc2NC(=O)CN2C(=O)NC3(CCCC3)C2=O)cc1	-11.7	-1.0	11.0	-15.3	-8.7	29.1*	-11.2	0.8
COc1ccccc1CNCC(O)(c1ccc(Cl)cc1)c1ccc(Cl)cc1	-29.2	13.6	9.1	-4.5	-30.5	27.5*	46.8*	33.4*
CC(NC(=O)CN1C(=O)c2ccccc2C1=O)c1ccccc1 (configuration not stated)	5.0	-0.5	13.1	-7.7	-5.3	1.7	.	.
CCCc1cc(-c2ccc(O)c(OCC)c2)c(C#N)c(N)n1	-16.8	0.2	37.8	0.6	-15.7	-5.6	.	.
COc1ccc(-c2n[nH]c(C(F)(F)F)c2-c2cc3ccccc3o2)c(O)c1	51.6*	7.4	1.6	-16.1	77.6*	29.1*	31.7*	71.4*
COc1c(Br)cc(Br)cc1/C=N/n1c(C)nnc1C	-16.9	0.0	13.2	-4.3	-9.9	26.9*	0.0	10.3
COc1ccc(NC(=O)/C(Cl)=C(/Cl)S(=O)Cc2ccccc2Cl)cn1 (configuration not stated)	.	.	.	.	.	40.0*	76.2*	90.9*
CC(CCN1C(Nc2ccccc2)=NC[C@@H]1Cc1ccccc1)c1ccccc1 (some centres not stated)	-43.4	26.9	22.4	9.4	-31.3	37.7*	51.4*	24.7*

Bioassay records from PubChem BioAssay.
